Square brackets hold non-standard residues; d marks the D form. Peptide text beside a SMILES is read from it. * marks the point of attachment. X1 = CC(C)C[C@@H](C(=O)*)N1C(=O)N[C@H](Cc2c[nH]c3ccccc23)C1=O
The molecules below were run against T1, Endothelin receptor (Rattus norvegicus, UniProt P26684+P21451) (assay: Inhibition constant for the displacement of specific binding of [125I]-ET (Kd=2 nM) bound to rat pituitary membrane).
T1 sequence (P26684 whole entry): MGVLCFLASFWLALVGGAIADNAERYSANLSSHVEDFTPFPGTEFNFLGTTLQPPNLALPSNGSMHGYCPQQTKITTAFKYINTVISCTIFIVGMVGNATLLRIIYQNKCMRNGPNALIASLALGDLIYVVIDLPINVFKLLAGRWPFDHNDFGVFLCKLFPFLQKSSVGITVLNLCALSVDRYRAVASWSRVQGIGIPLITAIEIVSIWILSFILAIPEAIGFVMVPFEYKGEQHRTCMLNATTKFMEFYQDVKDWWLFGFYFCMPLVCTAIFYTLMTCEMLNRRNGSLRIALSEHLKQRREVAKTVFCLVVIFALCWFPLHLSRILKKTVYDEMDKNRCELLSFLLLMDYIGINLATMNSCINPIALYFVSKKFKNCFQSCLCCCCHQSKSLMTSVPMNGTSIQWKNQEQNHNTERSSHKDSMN
T1 sequence (P21451 whole entry): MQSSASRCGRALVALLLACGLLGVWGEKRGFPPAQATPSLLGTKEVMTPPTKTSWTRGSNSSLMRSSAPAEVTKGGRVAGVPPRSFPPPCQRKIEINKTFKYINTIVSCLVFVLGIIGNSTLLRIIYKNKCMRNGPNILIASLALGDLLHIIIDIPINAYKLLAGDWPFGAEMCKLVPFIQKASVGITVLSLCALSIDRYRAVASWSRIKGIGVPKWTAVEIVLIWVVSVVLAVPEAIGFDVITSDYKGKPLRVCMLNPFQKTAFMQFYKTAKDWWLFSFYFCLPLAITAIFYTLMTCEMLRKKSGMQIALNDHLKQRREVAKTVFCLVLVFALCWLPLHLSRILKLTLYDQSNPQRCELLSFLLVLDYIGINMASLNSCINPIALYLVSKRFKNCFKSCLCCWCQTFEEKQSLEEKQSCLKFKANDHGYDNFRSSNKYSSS
Assay type: tissue-based, Pituitary gland; call rule not given here

Ki [nM] | SMILES
6000 | CC[C@H](C)[C@H](NC(=O)[C@H](CC(=O)O)NC(=O)[C@H](CC(C)C)N1C(=O)N[C@H](Cc2c[nH]c3ccccc23)C1=O)C(=O)N[C@H](C(=O)N[C@@H](Cc1c[nH]c2ccccc12)C(=O)O)[C@@H](C)CC (X1-DIIW-OH)
55000 | CC[C@H](C)[C@H](NC(=O)[C@H](CC(=O)O)NC(=O)[C@H](CC(C)C)NC(=O)[C@H](N)Cc1c[nH]c2ccccc12)C(=O)N[C@H](C(=O)N[C@@H](Cc1c[nH]c2ccccc12)C(=O)O)[C@@H](C)CC

These molecules were tested against T2, Gonadotropin-releasing hormone receptor (Rattus norvegicus, UniProt P30969) (assay: Inhibition constant for the displacement of specific binding of [125I][D-Lys6]-GnRH (Kd=177 pM) bound to rat pituitary membranes).
T2 sequence (P30969 whole entry): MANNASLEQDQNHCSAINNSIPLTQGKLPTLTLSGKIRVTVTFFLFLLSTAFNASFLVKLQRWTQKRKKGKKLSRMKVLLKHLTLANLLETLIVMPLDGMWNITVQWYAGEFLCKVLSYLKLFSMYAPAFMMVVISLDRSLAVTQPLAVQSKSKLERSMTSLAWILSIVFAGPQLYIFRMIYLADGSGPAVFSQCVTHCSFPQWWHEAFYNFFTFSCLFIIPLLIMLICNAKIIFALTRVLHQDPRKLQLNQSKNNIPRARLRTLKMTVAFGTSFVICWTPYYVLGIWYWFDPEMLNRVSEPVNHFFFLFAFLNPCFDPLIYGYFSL
Assay type: cell membranes, Membrane
Procedure, shortened: (§1)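 Membranes from proestrous Wistar-derived rat pituitaries (25 μg protein/tube) incubated 90 min at 4 °C with 23.5 pM 125I-[D-Lys6]GnRH plus increasing unlabeled peptide (up to 10 μM, DMSO ≤1%) in 10 mM Tris-HCl/0.1% BSA. Filtration on GF/C, gamma counting. Nonspecific binding from 1 μM [D-Lys6]GnRH. Ki fitted from displacement curves; two experiments in triplicate, mean ± SEM.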

Ki [nM] | SMILES
230 | CC[C@H](C)[C@H](NC(=O)[C@H](CC(=O)O)NC(=O)[C@H](CC(C)C)N1C(=O)N[C@H](Cc2c[nH]c3ccccc23)C1=O)C(=O)N[C@H](C(=O)N[C@@H](Cc1c[nH]c2ccccc12)C(=O)O)[C@@H](C)CC (X1-DIIW-OH)
320 | CC[C@H](C)[C@@H]1NC(=O)CSC[C@@H](C(=O)O)NC(=O)[C@H](CC(C)C)NC(=O)[C@@H](Cc2c[nH]c3ccccc23)NC(=O)[C@H](Cc2c[nH]c3ccccc23)NC(=O)[C@H]([C@@H](C)CC)NC1=O
700 | CC[C@H](C)[C@H](N)C(=O)N[C@H](C(=O)N[C@@H](Cc1c[nH]c2ccccc12)C(=O)N[C@H](Cc1c[nH]c2ccccc12)C(=O)N[C@@H](CC(C)C)C(=O)N[C@@H](CC(=O)O)C(=O)O)[C@@H](C)CC
500 | CC[C@H](C)[C@H](N)C(=O)N[C@H](C(=O)N[C@@H](Cc1c[nH]c2ccccc12)C(=O)N[C@H](Cc1c[nH]cn1)C(=O)N[C@@H](CC(C)C)C(=O)N[C@@H](CC(=O)O)C(=O)O)[C@@H](C)CC
8000 | CC[C@H](C)[C@H](N)C(=O)N[C@H](C(=O)N[C@@H](Cc1c[nH]c2ccccc12)C(=O)N[C@H](Cc1ccccc1)C(=O)N[C@@H](CC(C)C)C(=O)N[C@@H](CC(=O)O)C(=O)O)[C@@H](C)CC
4000 | CC[C@H](C)[C@H](N)C(=O)N[C@H](C(=O)N[C@@H](Cc1c[nH]c2ccccc12)C(=O)N[C@@H](Cc1c[nH]c2ccccc12)C(=O)N[C@@H](CC(C)C)C(=O)N[C@@H](CC(=O)O)C(=O)O)[C@@H](C)CC
8000 | CC[C@H](C)[C@H](NC(=O)[C@H](CC(=O)O)NC(=O)[C@H](CC(C)C)NC(=O)[C@H](N)Cc1c[nH]c2ccccc12)C(=O)N[C@H](C(=O)N[C@@H](Cc1c[nH]c2ccccc12)C(=O)O)[C@@H](C)CC
> 10000 | CC[C@H](C)[C@H](N)C(=O)N[C@H](C(=O)N[C@@H](Cc1c[nH]c2ccccc12)C(=O)N[C@H](C)C(=O)N[C@@H](CC(C)C)C(=O)N[C@@H](CC(=O)O)C(=O)O)[C@@H](C)CC
1900 | CC[C@H](C)[C@H](NC(=O)[C@H](CC(=O)O)NC(=O)[C@H](CC(C)C)NC(=O)[C@@H](Cc1c[nH]c2ccccc12)NC(C)=O)C(=O)N[C@H](C(=O)N[C@@H](Cc1c[nH]c2ccccc12)C(=O)O)[C@@H](C)CC (Ac-[dW]LDIIW-OH)
700 | CC[C@H](C)[C@@H]1NC(=O)[C@H](CC(=O)O)NC(=O)[C@H](CC(C)C)NC(=O)[C@@H](Cc2c[nH]c3ccccc23)NC(=O)[C@H](Cc2c[nH]c3ccccc23)NC(=O)[C@H]([C@@H](C)CC)NC1=O
2000 | CC[C@H](C)[C@H](NC(=O)[C@H](CCCNC(=N)N)NC(=O)[C@H](CC(C)C)NC(=O)[C@@H](Cc1c[nH]c2ccccc12)NC(C)=O)C(=O)N[C@H](C(=O)N[C@@H](Cc1c[nH]c2ccccc12)C(=O)O)[C@@H](C)CC

The molecules below were run against T2, Gonadotropin-releasing hormone receptor (assay: Inhibition constant for the displacement of specific binding of [125I][D-Lys6]-GnRH (Kd=177 pM) bound to rat pituitary membranes; No significant binding at 10 uM).
Assay type: cell membranes, Membrane
Procedure, shortened: as §1

Ki | SMILES
Not Active | CC[C@H](C)[C@H](N)C(=O)N[C@H](C(=O)N[C@@H](Cc1c[nH]cn1)C(=O)N[C@H](Cc1c[nH]c2ccccc12)C(=O)N[C@@H](CC(C)C)C(=O)N[C@@H](CC(=O)O)C(=O)O)[C@@H](C)CC
Not Active | CC[C@H](C)[C@H](N)C(=O)N[C@H](C(=O)N[C@@H](Cc1ccccc1)C(=O)N[C@H](Cc1c[nH]c2ccccc12)C(=O)N[C@@H](CC(C)C)C(=O)N[C@@H](CC(=O)O)C(=O)O)[C@@H](C)CC

From ChEMBL document CHEMBL1133454, “Structure-activity studies of reduced-size gonadotropin-releasing hormone agonists derived from the sequence of an endothelin antagonist” (J Med Chem, 2000)
